Assay results published in publication PMC7115683 (European Journal of Medicinal Chemistry, 2013).

What was measured:
Feline herpes virus = assay: Anti-Feline Herpes Virus activity in CRFK cell cultures; format: cell-based; conditions: for EC50: CRFK, read-out: EC50 Feline herpes virus
[1] = μ-oxo heme binding, UV-visible titration and Job's plot; conditions: pH 5.8; association constant, HypSpec
Method in brief: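 UV–visible titration of test compound with μ-oxo heme at pH 5.8, plus Job plot (absorbance ratio A/A0 against mole fraction of test compound). Binding constant (log K) computed with HypSpec.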

[2] = test system: P. falciparum (CQ^S) D10 strain; assay: In vitro antimalarial activity, parasite lactate dehydrogenase assay, D10 strain; format: cell-based; conditions: Plasmodium falciparum, D10, read-out: D10 IC50
[3] = test system: P. falciparum (CQ^R) Dd2 strain; assay: In vitro antimalarial activity, Dd2 strain; format: cell-based, Plasmodium falciparum
[4] = Monomeric heme binding, UV-visible titration and Job's plot; conditions: association constant, HypSpec
Method in brief: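 UV–visible titration of test compound with monomeric heme at pH 7.4 (HEPES) and at food-vacuole pH 5.6 (MES), 1 cm cuvette at 25 °C. Association constants (log K) derived from the titration curves by non-linear least-squares fitting in HypSpec.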

CT DNA [5] = assay: CT DNA binding, UV spectrophotometry titration; conditions: both absorptions (255 and 330 nm), CT-DNA addition
Method in brief: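 Test compound (30 μM) in buffered methanol titrated with CT-DNA (4–200 μM). UV–visible spectra recorded 200–1100 nm in a 1 cm quartz cuvette, cell holder at 25 °C. Changes followed at the 255 nm and 330 nm absorption bands.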

CT DNA [6] = assay: CT DNA binding, fluorescence titration; conditions: emission band at 380 nm upon addition of CT DNA
Method in brief: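 Steady-state fluorescence at ambient temperature. Test compound (17.1 μM) in buffered methanol titrated with CT DNA (0.5–150 μM). Excitation 330 nm, emission monitored at 376 nm.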

[7] = test system: Madin Darby canine kidney (MDCK) cells; conditions: 50% cytotoxic concentration, MTS assay
[8] = test system: Crandell-Rees Feline Kidney (CRFK) cell cultures; conditions: MTS assay, HHA, UDA
[9] = test system: Feline corona virus (FIPV); assay: Anti-Feline Corona Virus activity in CRFK cell cultures; format: cell-based; conditions: HHA, UDA

## CCOC(=O)c1c(C)nc(NCCCCNc2ccnc3cc(Cl)ccc23)nc1-c1ccc(Cl)cc1 [Compound 5e, Ethyl 4-(4-chlorophenyl)-2-(4-((7-chloroquinolin-4-yl)amino)butylamino)-6-methylpyrimidine-5-carboxylate]
Feline herpes virus
  EC50: > 100 µM

## CCN(CC)CCCC(C)Nc1ccnc2cc(Cl)ccc12 (stereo not drawn) [CQ, Chloroquine]
[1]
  μ-oxoheme, log K ± σ: 5.58 ± 0.006
[2]
  IC50: 0.035 µM
[3]; Plasmodium falciparum, DD2, read-out: Dd2 IC50
  IC50: 0.222 µM
[4]; pH 5.6 (MES buffer)
  Monomeric heme, log K ± σ: 4.65 ± 0.052
[4]; pH 7.4 (HEPES buffer)
  Monomeric heme, log K ± σ: 5.15 ± 0.176

## CCOC(=O)c1c(C)nc(OCCCNc2ccnc3cc(Cl)ccc23)nc1-c1ccccc1 [Compound 5d, Ethyl 2-(3-((7-chloroquinolin-4-yl)amino)propoxy)-4-methyl-6-phenylpyrimidine-5-carboxylate]
Feline herpes virus
  EC50: > 100 µM

## CCOC(=O)c1c(C)nc(NCCCCNc2ccnc3cc(Cl)ccc23)nc1-c1ccccc1[N+](=O)[O-] [Compound 5c, Ethyl 2-(4-((7-chloroquinolin-4-yl)amino)butylamino)-4-methyl-6-(2-nitrophenyl)pyrimidine-5-carboxylate]
Feline herpes virus
  EC50: > 100 µM

## COC(=O)c1c(C)nc(NCCCNc2ccnc3cc(Cl)ccc23)nc1-c1ccccc1 [Compound 5a, Methyl 2-(3-((7-chloroquinolin-4-yl)amino)propylamino)-4-methyl-6-phenylpyrimidine-5-carboxylate]
Feline herpes virus
  EC50: > 20 µM

## CCOC(=O)c1c(C)nc(NCCCCNc2ccnc3cc(Cl)ccc23)nc1-c1ccc(F)cc1 [Compound 5f, Ethyl 4-(4-fluorophenyl)-2-(4-((7-chloroquinolin-4-yl)amino)butylamino)-6-methylpyrimidine-5-carboxylate]
Feline herpes virus
  EC50: > 100 µM

## Cc1nc(NCCCCNc2ccnc3cc(Cl)ccc23)nc(-c2ccccc2)c1C(=O)OC(C)C [Compound 5b, i-Propyl 2-(4-((7-chloroquinolin-4-yl)amino)butylamino)-4-methyl-6-phenylpyrimidine-5-carboxylate]
Feline herpes virus
  EC50: > 20 µM
CT DNA [5]
  bathochromic shift: ~3 nm
CT DNA [6]
  shift in emission band: 80 nm
[3]; CQ^R strain of P. falciparum
  fold increase in antimalarial activity than the standard CQ: 2 fold

## Ethyl 2-(3-((7-chloroquinolin-4-yl)amino)propylamino)-4-methylpyrimidine-5-carboxylate [Compound 5g]
[7]
  CC50: 10.3 µM

B1: UDA: reference agent in the CRFK antiviral assay, values in μg/ml; not explained in the paper (protein, UniProt P11218 24-372, looked up)
Lectin/endochitinase 1: QRCGSQGGGGTCPALWCCSIWGWCGDSEPYCGRTCENKCWSGERSDHRCGAAVGNPPCGQDRCCSVHGWCGGGNDYCSGSKCQYRCSSSVRGPRVALSGNSTANSIGNVVVTEPLFDQMFSHRKDCPSQGFYSYHSFLVAAESFPAFGTIGDVATRKREVAAFLAHISQATSGERSDVENPHAWGLCHINTTTVTENDFCTSSDWPCAAGKKYSPRGPIQLTHNFNYGLAGQAIGEDLIQNPDLVEKDPIISFKTALWFWMSQHDNKPSCHDIVLNANSAANRIPNKGVIGNIISRAFGHDDFAVRSSSIGFYKRYCDMLGVSYGHDLKYWFDNTPSSEFQRIQMRVAA
[8]
  CC50: 63.2 µg/mL
Feline herpes virus; CRFK cell cultures, HHA, UDA
  EC50 Feline herpes virus: 1.0 µg/mL
[9]
  EC50 Feline corona virus (FIPV): 1.6 µg/mL
